Source: PMC2767179 (Bioorganic & medicinal chemistry letters, 2009)

What was measured:
[1] = system: Myc-induced oncogenic transformation in chicken embryo fibroblasts (CEF); type: cell-based; settings: for IC95, inhibition of foci formation: Myc-induced foci in CEF; for inhibition of foci formation: at 20 μM; for inhibition of foci formation / EOT (efficiency of transformation, no inhibition = 1): Myc-induced, CEF; for EOT (efficiency of transformation, no inhibition = 1): tested at 20 μM
How it was run: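 Chicken embryo fibroblasts infected with the RCAS viral vector expressing transforming chicken cellular Myc. Test compound added at 20 μM. Cultures maintained for three weeks, then foci in each well counted manually by eye. Result expressed as efficiency of transformation (EOT), with no inhibition = 1. Active candidates re-tested in iterative rounds.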

[2] = system: Jun-induced oncogenic transformation in CEF; type: cell-based, chicken; settings: CEF infected with avian sarcoma virus 17
[3] = system: Src-induced oncogenic transformation in CEF; type: cell-based, chicken; settings: CEF infected with Prague strain of Rous sarcoma virus
Myc/Max dimerization = experiment: FRET assay for inhibition of Myc-Max dimerization; type: binding
CEF = experiment: Intrinsic cytotoxic activity for CEF; type: cell-based, chicken

| Compound | IC95, inhibition of foci formation [1] | inhibition of foci formation [1] | EOT (efficiency of transformation, no inhibition = 1) [1] | inhibitory activity for foci formation induced by Jun [2] | inhibitory activity for foci formation induced by Src [3] | inhibition of Myc/Max dimerization (Myc/Max dimerization) | intrinsic cytotoxic activity for CEF (CEF) |
| --- | --- | --- | --- | --- | --- | --- | --- |
| Cc1cc(C)c(S(=O)(=O)N[C@@H](CNC(=O)[C@@H]2CN(C(=O)CC3CCN(C(=O)OC(C)(C)C)CC3)C[C@H]2C(=O)O)C(=O)OC(C)(C)C)c(C)c1 [compound 3, mycmycin-1] | 20 µM | complete inhibition of foci formation | 0.05 | failed to exhibit inhibitory activity | failed to exhibit inhibitory activity | most effective inhibition | neither possess an intrinsic cytotoxic acitivity |
| CNC(=O)[C@@H]1CN(C(=O)CCCCCNC(=O)OC(C)(C)C)C[C@H]1C(=O)NC[C@H](NS(=O)(=O)c1cc(Cl)sc1Cl)C(=O)OC(C)(C)C [compound 4, mycmycin-2] | 20 µM | complete inhibition of foci formation | 0.05 | failed to exhibit inhibitory activity | failed to exhibit inhibitory activity | less effective inhibition | neither possess an intrinsic cytotoxic acitivity |
